Compounds with a hit are over-represented: about 4.9% of the library has one in this group of screens.
STAT1 act: activators of IFN-gamma induced STAT1 signaling. NIH 3T3 STAT1-luciferase reporter, luminescence; 100% = IFN-gamma alone, no compound. activation (% of control), % at 5.5 µM. actives 2.6% (n = 200,000);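 active means activation above the screen-wide mean activation plus 3 SD, cut at about 130% in these data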;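 further: raw ratio to IFN-gamma control signal so 100% means no change and 0% no light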
STAT1 inh: reduces IFN-gamma driven STAT1 reporter signal. NIH 3T3 STAT1-luciferase reporter, luminescence. inhibition, % at 5.5 µM. actives 0.35% (n = 200,000). AID 920;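 active means inhibition above a set limit, the mean inhibition across all tested compounds plus 3 SD, cut at about 34% in these data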;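 further: 0% = IFN-gamma with DMSO and 100% = IFN-gamma with 300 µM nifuroxazide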
STAT3 blocker: STAT3 signaling inhibition. U3A cells, IL-6 STAT3-luciferase reporter, luminescence; host cell line lacks STAT1. inhibition, % at 5.5 µM. actives 0.89% (n = 190,000). AID 862;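 active means inhibition above the mean inhibition across all screened compounds plus 3 SD, cut at about 44% in these data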;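 further: 0% = DMSO only wells and 100% = 100 µM nifuroxazide control wells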
STAT3 activator: STAT3 signaling activation. U3A cells, IL-6 STAT3-luciferase reporter, luminescence; 100% = signal with IL-6 EC80 alone. activation (% of control), % at 5.6 µM. actives 0.91% (n = 190,000). AID 871;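 active means activation above the screen-wide mean of compound activation plus 3 SD, cut at about 130% in these data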;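 further: 0% = background luminescence of wells with medium and substrate only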
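Material: human STAT1-deficient U3A cells with stable STAT3-luciferase reporter / Probe or stimulus: IL-6 stimulus at 33 ng/mL final / Schedule: 1 h compound pre-exposure, 6 h IL-6 stimulation, 37 °C / Technique: luminescence / Read-out basis: percent of IL-6-only median luminescence / Control set: IL-6-only high control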
APP 5'UTR act: activates APP 5'UTR luciferase reporter | actives 1% (n = 190,000) | activation, % at 2 µM | SH-SY5Y APP 5'UTR luciferase reporter, luminescence; zero percent = DMSO vehicle wells;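 active means activation above a set limit, based on mean plus 3 SD of controls, cut at about 140% in these data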
NF-kB expr up: NF-kB expression increase, human neuronal cells | NF-kB reporter expression; active compounds read high | fold change at 12.5 µM | actives 1.6% (n = 190,000) | AID 1239; in the data active means fold change above about 3.3
Numbers without * were called inactive; / = no result shown.

SMILES	STAT1 act	STAT1 inh	STAT3 blocker	STAT3 activator	APP 5'UTR act	NF-kB expr up
O=C(c1ccco1)N1CCN(c2ncnc3c(-c4ccccc4)nsc23)CC1	129*	-32	-22	128	58	1.8
CCCOc1ccc(-c2nnc(-c3ccncc3)o2)cc1	126	-29	21	87	124	3.7*
Cc1ccccc1C(=O)Nc1nnc(-c2ccco2)s1	59	44*	69*	42	141*	3.7*
CCN(CC)S(=O)(=O)c1ccc(N=Nc2c(C)[nH]n(C(N)=S)c2=O)cc1	116	-24	-3	105	22	1.7
c1ccc(Nc2nc(-c3cccnc3)cs2)nc1	144*	-49	18	88	194*	5*
CCN(C(=O)CN(C)Cc1cccc(Cl)c1Cl)c1c(N)n(Cc2ccccc2)c(=O)[nH]c1=O	93	8	-3	99	-12	0.91
CC(=O)Nc1c(N)c2ccccc2oc1=O	107	-8	4	101	-7	1.1
CC1Cc2ccccc2N1C(=O)COc1ccc2c(c1)OCO2 (configuration not stated)	112	-13	-11	109	38	2.5
COc1ccc(C2C(C#N)=C(N)Oc3c2c(-c2ccccc2)nn3-c2ccccc2)c(OC)c1OC (configuration not stated)	96	3	2	99	2	1.2
Nc1ccc2nc(NC(=O)C3CCCCC3)sc2c1	146*	-49	4	101	121	4.8*
CN(C)/C=C1\C(=O)N(C)N=C1C(F)(F)F	103	-5	1	101	-6	1.1
COc1cccc2cc(-c3nc(-c4cccs4)cs3)c(=O)oc12	133*	-37	-5	105	105	1.3
Oc1ccc(Cl)cc1-c1cc(-c2cccc(Br)c2)n[nH]1	100	0	11	97	9	1.3
O=C(Nc1nnc(-c2cccs2)s1)c1cccc(F)c1	134*	-39	-5	106	93	2.4
COc1ccc(NC(=O)CSc2ccccn2)cc1OC	96	4	0	104	-14	0.88
CCOC(=O)C1(CC2CCCCO2)CCN(C(=O)NCc2ccccc2)CC1 (configuration not stated)	91	8	2	103	14	1.1
CC[n+]1ccc(C(=O)NCc2ccccc2)cc1	91	8	4	98	19	0.88
COc1ccc(-c2nc(C#N)c(NCc3ccco3)o2)cc1	106	-10	-2	106	70	3.6*
O=C(Nc1ccon1)c1sc2cc(F)ccc2c1Cl	131*	-35	-19	119	34	2.4
CC(C)(C)C1CCc2onc(C(=O)NC3CCCC3)c2C1 (configuration not stated)	101	-2	18	88	-1	1
COc1ccccc1C(=O)Nc1ccccn1	132*	-35	15	91	51	2.7
O=C(O)c1ccc(Nc2nc(-c3ccccc3)cs2)cc1	145*	-50	-2	105	126	4.7*
CCN(c1ccccc1)S(=O)(=O)c1ccc(NC(=O)c2ccco2)cc1	103	-6	5	98	-3	0.84
Cc1n[nH]c(=O)nc1N/N=C/c1ccc(O)c([N+](=O)[O-])c1	120	-23	13	91	2	1.2
Nc1ccc(-c2nc3ccc(N)cc3[nH]2)cc1	127	-32	-11	114	16	/
SMILES	STAT1 act	STAT1 inh	STAT3 blocker	STAT3 activator	APP 5'UTR act	NF-kB expr up
CCn1c(-c2ccc(N)cc2)nc2ccccc21	114	-15	2	106	-1	1.1
COc1cc(CO)ccc1OCC(=O)Nc1ccc(Br)cc1	113	-18	-34	133*	33	1.8
C=CCNc1nc(-c2ccc(OC)cc2OC)cs1	150*	-56	-17	118	50	3.4*
CCCCN(CCCC)C(=S)NC(=O)c1ccccc1Cl	106	-6	14	91	2	1
CC(=O)Nc1ccc(NC2=C/C(=N/S(=O)(=O)c3cccs3)c3ccccc3C2=O)cc1	15	90*	66*	46	-35	0.16
Cc1cccc(C(=O)NC(=S)NNC(=O)c2cccs2)c1	106	-7	3	100	0	0.92
Cc1c(C(=O)O)cccc1-c1ccc(/C=C2/NC(=O)N(c3ccccc3)C2=O)o1	131*	-36	-8	110	42	1.6
Cc1ccccc1CN(CC1CCC(C(=O)O)CC1)C(=S)Nc1ccccc1F (configuration not stated)	96	3	5	106	21	0.88
O=C(CC(Nc1ccc(F)cc1)C(=O)O)c1ccccc1 (configuration not stated)	148*	-52	54*	55	89	5.7*
CCCCNC(=O)N(C)c1nc2ccccc2s1	133*	-38	-12	114	74	2.6
O=C(NC(=S)Nc1ccc(Cl)cn1)c1cccs1	194*	-105	-48	151*	186*	4*
CCN=C1S/C(=C\c2ccc(OC)c(OCC)c2)C(=O)N1CC	100	0	-6	105	7	1.2
Clc1ccc2nc(CSCc3ccccc3)cn2c1	145*	-50	6	97	139*	1.2
c1ccc(-c2noc(C3CCCCC3)n2)nc1	131*	-34	12	94	101	2.7
Clc1cccc(/C=N/Nc2nc(Cl)nc3ccccc23)c1	145*	-49	-8	112	/	2.5
O=C(c1ccccc1)c1nc2ccccc2n(CCCn2c(=O)c(C(=O)c3ccccc3)nc3ccccc32)c1=O	95	5	-4	107	14	0.88
COc1cccc(C2c3[nH]c4ccccc4c3CCN2Cc2cccn2-c2ncccn2)c1 (configuration not stated)	101	-1	-31	133*	9	1
COc1ccc(-c2cc(C(=O)N/N=C/c3ccc4c(c3)OCO4)c3ccccc3n2)c(OC)c1	101	-6	-3	112	-9	2.3
c1ccc(OCCSc2nnnn2C2CCCCC2)cc1	133*	-36	-2	111	142*	/
c1ccc(CSc2ncn(-c3ccccc3)n2)cc1	144*	-48	6	103	130	4.3*
CCOc1cc(/C=N/Nc2nc(-c3cccc(S(=O)(=O)N4CCCC4)c3)cs2)ccc1O	101	-2	1	100	-18	0.98
Cc1nnc2sc(SCC(=O)Nc3cccc(Cl)c3)nn2c1=O	105	-8	6	100	1	2.9
CC(Oc1ccc(Cl)cc1Cl)c1nc(-c2ccc(NC(=O)c3ccccn3)cc2)no1 (configuration not stated)	129*	-32	35	74	147*	1.3
CC1(C)CC(O)C(C(O)c2cccc([N+](=O)[O-])c2)C(C)(C)N1 (configuration not stated)	102	-2	1	102	11	0.89
Cn1nccc1C(=O)Nc1sc2c(c1C(N)=O)CCCC2	146*	-50	19	90	33	1.5
CC(=O)Nc1ccc(Nc2ncnc3c2cnn3-c2cccc(C)c2)cc1	144*	-48	6	97	32	1.3
COc1cc(/C=C2/NC(=O)N(c3cccc(Cl)c3)C2=O)ccc1O	134*	-39	40	69	-55	2.4
Cc1cc(C)c(C)c(S(=O)(=O)Nc2ccccc2C(=O)NCCCN2CCOCC2)c1C	93	7	-6	106	-13	1.1

Bioassay records deposited in PubChem by several laboratories.
